Read-outs that look alike come from different tables or passages of the source. Some results are limits rather than exact numbers.

Broadly, the IC50 is the concentration that gives 50% inhibition.

Data set [1] relates to NF54^Pfs16 late-stage GAMs. The data set is described as follows: Image-based late-stage gametocyte inhibition assay. Format: cell-based, Plasmodium falciparum. The following applies: in words. Put shortly: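 Day-8 stage IV gametocytes were MACS-purified and set at 10% parasitemia and 0.1% Hct, with 0.4% DMSO final. They were incubated 72 h at 37°C in 5% O₂/5% CO₂/90% N₂, then stained overnight with MitoTracker Red CM-H₂XRos. Confocal imaging counted viable mature gametocytes per imaged area; 5 μM puromycin was the control. Screening used 2 μM in triplicate. Potency used serial dilutions up to 40 μM, three per log, on two independent occasions.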

Data set [2] has as its system female gametes from stage V GAMs. The data set is described as follows: Dual gamete formation assay, female gamete formation. Format: cell-based, Plasmodium falciparum. Conditions: for IC50: Plasmodium falciparum, 24 h.
The subject of data set [3] is HEK293 human embryonic kidney cell line. Briefly: HEK293 cytotoxicity. Format: cell-based. The following applies: at 40 μM, 72 h. Put shortly: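 Cells were grown in DMEM with 10% fetal calf serum and seeded at 2,000 cells/well, then left overnight at 37°C in 5% CO₂ to adhere. Test compound was added as a serial dilution with a maximum of 40 μM, at 0.4% DMSO final, for 72 h. Medium was then replaced with serum-free DMEM containing 44 μM resazurin for 4–6 h. Fluorescence was read at 530/595 nm. Two biological replicates.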

For data set [4], the system named is NITD609-R^Dd2 clone #2 (PfATP4 mutant line). The data set is described as follows: Imaging-based asexual blood stage high-throughput assay. Format: cell-based, Plasmodium falciparum. The following applies: read-out: ABS IC50, 72 h. Put shortly:
(§1)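 Sorbitol-synchronized parasites were seeded at 2% parasitemia and 0.3% Hct and exposed to test compound for 72 h at 37°C in 5% O₂/5% CO₂/90% N₂. Cells were then permeabilized with 0.01% Triton X-100, 0.001% saponin and 5 mM EDTA, and stained with 0.5 μg/mL DAPI for at least 6 h at room temperature in the dark. Confocal imaging used 405 nm excitation. Parasites were counted from spot size and intensity. Two independent cultures.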

In data set [5] the test system is Dd2 (multidrug-resistant) ABS parasites. Briefly: Imaging-based asexual blood stage high-throughput assay. Format: cell-based, Plasmodium falciparum. The following applies: read-out: ABS IC50; multidrug-resistant Dd2, 72 h.
Data set [6] concerns 3D7 (drug-sensitive) ABS parasites. Briefly: Imaging-based asexual blood stage high-throughput assay. Format: cell-based, Plasmodium falciparum. Conditions: read-out: ABS IC50; drug-sensitive 3D7, 72 h. Summed up: as §1
Data set [7] deals with NF54^Pfs16 early-stage GAMs. The data set is described as follows: Luciferase-based early-stage gametocyte inhibition assay. In kind it is cell-based, Plasmodium falciparum. Conditions: in words. Put shortly:
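Gametocytes on day 1 of gametocytogenesis were set at 10% parasitemia and 0.5% Hct. They were kept in medium with 50 mM N-acetyl-D-glucosamine, refreshed daily. Compound was added at 0.4% DMSO final. Controls were DMSO (0% inhibition) and 5 μM puromycin (100% inhibition). After 72 h at 37°C in 5% O₂/5% CO₂/90% N₂, Steadylite was added, followed by 60 min lysis at room temperature and a luminescence read. Potency used serial dilutions up to 40 μM, three per log, on two independent occasions.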

Data set [8] relates to compound-exposed Pf GAMs in Anopheles stephensi mosquitoes. The data set is described as follows: Membrane-feeding assay with A. stephensi mosquitoes. In kind it is in vivo, Plasmodium falciparum. Put shortly:
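Day-12 gametocytes were treated 3 days at 1x or 3x their late-stage IC50, with compound refreshed daily, then held 4 days without compound. Controls were 0.25% DMSO and methylene blue at 3x. Stage V cultures (50% Hct, 0.01–0.16% parasitemia) were membrane-fed for 30 min to A. stephensi, kept at 26°C and 78% RH. Midguts were dissected on day 7–8, stained with mercurochrome and oocysts counted blind. Prevalence is the percentage of mosquitoes with at least one oocyst.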

Data set [9] has as its system male GAM exflagellation. Briefly: Male GAM exflagellation of GAM cultures used for membrane feeding. Format: cell-based, Plasmodium falciparum. The following applies: GAM cultures exposed at 3x late-stage IC50.
For data set [10], the system named is male gametes from stage V GAMs. The data set is described as follows: Dual gamete formation assay, male gamete formation. In kind it is cell-based, Plasmodium falciparum. Conditions: for IC50: Plasmodium falciparum, 24 h.
The test system of data set [11] is Dd2-B2 parasites. The data set is described as follows: Heme fractionation assay. In kind it is cell-based, Plasmodium falciparum. The following applies: for heme fractionation effect compared to untreated controls: 0.1 to 2′ IC50.
The subject of data set [12] is PfMDR1^selY290F parasites. Briefly: Heme fractionation assay. In kind it is cell-based, Plasmodium falciparum. Conditions: MQ with increasing concentrations; LMF at 1–2′ IC50. Put shortly:
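Early ring-stage, sorbitol-synchronized parasites were exposed to test compound at 0.1, 0.25, 0.5, 1 and 2x the ABS IC50. Heme species were fractionated and normalized to the number of cells analyzed, counted by flow cytometry of an aliquot. Significance was tested by two-tailed t-tests.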

Data set [13] has as its system PfMDR1 mutant lines versus parental ABS parasites (Dd2-B2, FCB). The data set is described as follows: Drug susceptibility profiling of HHQ-resistant lines in ABS parasites. Format: cell-based, Plasmodium falciparum. Conditions: for susceptibility in GNF-Pf-5668-3C4D2 compared to PfMDR1^edF1072L: i.e. higher IC50 values; for fold increased susceptibility compared to wild-type Dd2-B2: GNF-Pf-5668-3C4D2 line (four pfmdr1 copies + F1072L (AB 69%)); for changes in susceptibility: all three lines: PfMDR1^edF1072L, PfMDR1^selY290F.

In data set [14] the test system is Dd2-B2 late rings. Briefly: Hb endocytosis by Western blot. In kind it is cell-based, Plasmodium falciparum. The following applies: 5′ the IC50 for 5 h, normalized to DMSO control. Summed up: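 Sorbitol-synchronized parasites were exposed to test compound at 5x IC50 for 5 h, starting at the late ring stage. Lysates were blotted to nitrocellulose and probed overnight at 4°C with rabbit anti-human Hb (1:5,000) and anti-β-actin (1:2,000). Detection was by ECL. Hb band intensities were normalized to β-actin and compared with untreated controls. Repeated on 3–4 independent occasions.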
In general terms: In western blotting, separated proteins are transferred to a membrane and probed.

Data set [15] concerns P. berghei ANKA MRA868 GAMs, Anopheles stephensi mosquitoes. Briefly: In vivo transmission-blocking effect. Details: species or system P. berghei in CD-1 mice. Conditions: mice given two doses 12 h apart: 100 mg/kg GNF compounds, 30 mg/kg DHA.
In data set [16] the test system is cultured P. berghei liver-stage parasites. Conditions: cited from earlier work.
[17] abbreviates: PfMDR1^selY290F (GNF-Pf-5660-2B6H1).

Turning to `CC(C)(C)c1ccc(O)c(CNC2CCCCC2)c1` [GNF-Pf-5310], the late-stage gametocytocidal activity result in [1] is “potent”. The “activity on female gamete formation” value in data set [2] (in words) was “no activity”. The “inhibition of HEK293 cells” value in [3] was less than 50%. Further, the 50% inhibitory concentration (IC50) in data set [4], in data set [5] and in data set [6] was less than 0.025 µM throughout. Further, the early-stage gametocytocidal activity entry in data set [7] is “potent”. The “reduction in oocyst density per infected mosquito midgut” value in [8] (GAMs pre-treated at 3x late-stage IC50) is given as 73%. The “reduction in infection prevalence (percentage of infected mosquitoes)” value in [8] (GAMs pre-treated at 3x late-stage IC50, 3 days, then 4 days without compound) was “no reduction”. In addition, the “reduction in male GAM exflagellation rates” value in [9] was “no effect”. In addition, the “activity on male gametes / exflagellation” value in data set [10] (in words) is “no activity”.
As for `CCCCN(CCCC)CC(O)c1cc(Cl)cc2c1-c1ccc(Cl)cc1/C2=C/c1ccc(Cl)cc1` (stereo not shown) [LMF, Lumefantrine], in data set [11], the “heme fractionation effect compared to untreated controls” value is “little or no effect”. Moreover, the “Hz and total heme iron levels” value in [12] was “reduction”. For the same compound, the “fold higher susceptibility versus Dd2-B2” value in data set [13] (PfMDR1^edF1072L) is 3.1 fold; in data set [13] (setting [17]) it was 1.9 fold. Further, the “fold increased susceptibility versus Dd2-B2” value in data set [13] (PfMDR1^edS1075I) was “unchanged”. In addition, in data set [13], the “susceptibility in GNF-Pf-5668-3C4D2 compared to PfMDR1^edF1072L” value (“susceptibility … compared to PfMDR1^edF1072L” for short) was “decreased susceptibility”. Besides, the “reduction of Hb levels within parasites” value in data set [14] is “no significant changes”.
Take `OC(c1cc(C(F)(F)F)nc2c(C(F)(F)F)cccc12)C1CCCCN1` (stereo not shown) [MQ, mefloquine]: in data set [11], the “heme fractionation effect compared to untreated controls” value is given as “little or no effect”. The “fold decrease in Hz levels” value in [11] (2′ the IC50) came out at 1.6 fold. Moreover, the “Hz and total heme iron levels” value in [12] is reported as “reductions”. Also, the “fold increased susceptibility compared to wild-type Dd2-B2” value in data set [13] was 1.4 fold. The results for the “fold higher susceptibility versus Dd2-B2” value in data set [13] (PfMDR1^edF1072L) and in [13] (setting [17]) were 3.6 fold and 2.0 fold, respectively. Besides, the “fold increased susceptibility versus Dd2-B2” value in data set [13] (PfMDR1^edS1075I) is 1.4 fold. Also, the “susceptibility … compared to PfMDR1^edF1072L” value in data set [13] is “decreased susceptibility”. Further, the “reduction of Hb levels within parasites” value in data set [14] is on record as “no significant changes”.
For the compound `C=C[C@H]1C[N@@]2CC[C@H]1C[C@H]2[C@H](O)c1ccnc2ccc(OC)cc12` [QN, quinine], in data set [13], the “fold increased susceptibility compared to wild-type Dd2-B2” value is given as 1.7 fold and the “susceptibility … compared to PfMDR1^edF1072L” value was “decreased susceptibility”. Moreover, in data set [13] (PfMDR1^edF1072L), the “fold higher susceptibility versus Dd2-B2” value was 3.6 fold. The “fold increased susceptibility versus Dd2-B2” value in data set [13] (PfMDR1^edS1075I) came to 5.1 fold. In addition, the “fold higher susceptibility versus Dd2-B2” value in data set [13] (setting [17]) is recorded as 3.7 fold.
For the compound `CCNCc1cc(Nc2ccnc3cc(Cl)ccc23)ccc1O` [md-ADQ, md-amodiaquine], the changes in susceptibility result in [13] (PfMDR1^edS1075I) is “no changes”.
For `CC1(C)N=C(N)N=C(N)N1OCCCOc1cc(Cl)c(Cl)cc1Cl` [WR99210], the “reduction of Hb levels within parasites” value in data set [14] was “no significant changes”.
With `C[C@H]1[C@@H](O)O[C@@H]2O[C@@]3(C)CC[C@H]4[C@H](C)CC[C@@H]1[C@@]24OO3` [DHA, dihydroartemisinin, reference compound], in data set [15], the “reduction in oocyst burden” value came out at 75% and the “reduction in the number of infected mosquitoes” value worked out at 65%. In [13] (all three mutations (F1072L, S1075I, Y290F)), the “fold increased susceptibility versus Dd2-B2” value is ~ 1.6 fold.
Regarding `CCN(CC)CCCC(C)Nc1ccnc2cc(Cl)ccc12` (stereo not shown) [CQ, chloroquine], the changes in susceptibility result in [13] (PfMDR1^edS1075I) was “no changes”.
Same read-out and setting: to ferroquine belongs “no changes”.
Regarding `CN(C)c1ccc2nc3ccc(=[N+](C)C)cc-3sc2c1` [Methylene Blue, methylene blue], the IC50 in data set [2] (read-out: Mean IC50 (lower 95% CI - upper 95% CI) Female carry-over) is 0.162 µM; in data set [2] (read-out: Mean IC50 (lower 95% CI - upper 95% CI) Female wash-out) it was 0.846 µM; in [10] (read-out: Mean IC50 (lower 95% CI - upper 95% CI) Male carry-over), 0.0615 µM; in data set [10] (read-out: Mean IC50 (lower 95% CI - upper 95% CI) Male wash-out), 0.147 µM. In addition, in [8] (positive control at 3′ the GAM IC50, in words), the transmission-blocking activity entry is “maximal”.
For the compound `CCNCCCC(C)Nc1ccnc2cc(Cl)ccc12` (stereo not shown) [md-CQ, monodesethyl-CQ], the changes in susceptibility entry in data set [13] (PfMDR1^edS1075I) was “no changes”.
On to `COc1ccc(C2CC(=O)C3=C(C2)NC(C)=C(C(=O)OC(C)C)C3c2ccccc2C)cc1OC` (stereo not shown) [GNF-Pf-5640], for which the “activity against liver-stage parasites” value in data set [16] is “inactive”. Also, in data set [1], the late-stage gametocytocidal activity entry is listed as “potent”. The “fold increase in IC50 compared to parental Dd2-B2” value in data set [13] (GNF-Pf-5640-selected clone 2C4C3, PfMDR1 S1075I) stood at 77 fold; in [13] (GNF-Pf-5640-selected clone 3H9C7, PfMDR1 Y290F), 79 fold. The “inhibition of HEK293 cells” value in [3] was less than 50%. Moreover, the IC50 in data set [4], in data set [5] and in data set [6] was less than 0.025 µM throughout. In addition, the early-stage gametocytocidal activity entry in data set [7] is reported as “potent”.
As for `Clc1ccc2c(N3CCN(CCCN4CCN(c5ccnc6cc(Cl)ccc56)CC4)CC3)ccnc2c1` [piperaquine], the changes in susceptibility result in data set [13] (PfMDR1^edS1075I) is “no changes”.
